Data on four molecules can be found in ChEMBL document CHEMBL3091272, “Caesalminaxins A-L, cassane diterpenoids from the seeds of Caesalpinia minax” (J Nat Prod, 2013).

Assay type in all cases: functional, cell-based
One test relates to HepG2. Briefly: Cytotoxicity against human HepG2 cells after 24 to 72 hrs by MTT assay. The method in brief:
(§1)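 Cells seeded at 5 × 10^4 cells/mL and held 24 h at 37 °C before the test compound was added as a DMSO solution at a range of concentrations. MTT staining was done after 24, 48 and 72 h. Absorbance was read at 490 nm against a negative control. IC50 was the concentration giving 50% cell death, taken from a plot of concentration versus % viability. Camptothecin served as positive control.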
(Tetrazolium dyes change colour on reduction, which living cells bring about.)

A further test deals with K562. Briefly: Cytotoxicity against human K562 cells after 24 to 72 hrs by MTT assay. The method in brief: as §1
For a further test, the system named is HeLa. Briefly: Cytotoxicity against human HeLa cells after 24 to 72 hrs by MTT assay. The procedure, abridged:
as §1

The next test relates to DU-145. The test can be described thus: Cytotoxicity against human DU145 cells after 24 to 72 hrs by MTT assay. The procedure, abridged:
as §1

For orientation: IC50 means the concentration that gives 50% inhibition. Read a high IC50 as lower potency.

SMILES strings stand for the structures.

For `CO[C@H]1C=C2[C@@](OC)(C[C@H]3[C@@H]([C@@H](OC(C)=O)[C@H](OC(C)=O)[C@@]4(O)C(C)(C)CC[C@H](OC(C)=O)[C@]34C)[C@]2(C)O)O1`, the IC50 in the test on HepG2 was 11.5 µM; in the test with K562, 9.2 µM; in the test on HeLa, more than 50 µM; in the test on DU-145 it was more than 50 µM.

As to `CCO[C@]1(C)[C@@H]2[C@@H](OC(C)=O)[C@H](OC(C)=O)[C@@]3(O)C(C)(C)CC[C@H](OC(C)=O)[C@]3(C)[C@H]2C[C@]12C(=O)O[C@@H]1O[C@@H]12`, the half-inhibitory concentration (IC50) was more than 50 µM in the test with HepG2, 9.9 µM in the test on K562, 12.1 µM with HeLa and 17.1 µM in the test on DU-145.

Consider `CC(=O)O[C@H]1[C@@H]2OC(=O)[C@@H]3c4ccoc4C[C@@H]([C@@H]23)[C@@]2(C)[C@@H](O)CCC(C)(C)[C@]12O`, for which the IC50 was 8 µM with HepG2, more than 50 µM in the test with K562, more than 50 µM in the test with HeLa and 12 µM in the test on DU-145.

`CC[C@@]1(O)C(=O)OCc2c1cc1n(c2=O)Cc2cc3ccccc3nc2-1` [CAMPTOTHECIN]: the IC50 with HepG2 worked out at 0.6 µM; with K562, 0.4 µM; with HeLa it was 0.5 µM; in the test on DU-145 it was 0.8 µM.
